Test results reported in ChEMBL document CHEMBL1146591, “New polyhydroxy sterols: proteasome inhibitors from a marine sponge Acanthodendrilla sp” (J Nat Prod, 2003).
In brackets after ≈: the same amount, converted by molar mass. Activity calls are given as the source filed them. The rule behind the calls is not given here.

Tests used:
Rattus norvegicus = species: Rattus norvegicus; test: Inhibition of chymotrypsin like activity of partially purified rat liver proteasome at 100 ug/mL; type: subcellular
Procedure, shortened: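 Enzyme: proteasome-enriched pellet from rat liver (300 000g, 2 h). Preincubated with test material 10 min at 30 °C in 50 mM Tris-HCl pH 7.8, 1 mM DTT, 5 mM EDTA, 0.02% SDS. Then 0.05 mM Suc-LLVY-MCA added for 1 h at 30 °C. Stopped with 10% SDS and AMC fluorescence read (ex 380/em 460 nm).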

HeLa = test: Cytotoxicity against human HeLa cells after 3 days by MTT assay; type: functional, cell-based; settings: 72 h
Procedure, shortened: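 HeLa cells grown in DMEM with 10% fetal calf serum, penicillin and streptomycin, 37 °C, 5% CO2. Seeded at 3 × 10^3 cells/well, precultured 1 day, then given compounds at various concentrations for 3 days at 37 °C. MTT (0.2 mg/mL in medium) added for 4 h, then DMSO, and OD read at 570 nm.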

[1] = Inhibition of chymotrypsin like activity of partially purified rat liver proteasome; type: subcellular
Procedure, shortened: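 Enzyme: proteasome-enriched pellet from rat liver homogenate (300 000g, 2 h). Preincubated with inhibitor 10 min at 30 °C in 50 mM Tris-HCl pH 7.8, 1 mM DTT, 5 mM EDTA, 0.02% SDS. Then 0.05 mM Suc-LLVY-MCA added, 1 h at 30 °C, stopped with 10% SDS, AMC fluorescence read (ex 380/em 460 nm). IC50 from duplicate measurements.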

Row | Structure (SMILES) | Activity (Rattus norvegicus) | IC50 [1] [µg/mL] | IC50 (HeLa) [µg/mL]
1 | CC(=O)O[C@@H]1[C@@H]2[C@@H](OC(C)=O)C=C3[C@H]([C@H](OC(C)=O)C[C@]4(C)[C@@H]([C@H](C)[C@H](O)CCC(C)C)CC[C@@H]34)[C@@]2(C)CC[C@@H]1O [AGOSTEROL G] |  | 100 (≈ 173 µM) | 8.8 (≈ 15.3 µM)
2 | C/C=C(\C[C@@H](O)[C@@H](C)[C@H]1CC[C@H]2C3=C[C@H](OC(C)=O)[C@H]4[C@@H](OC(C)=O)[C@@H](OC(C)=O)CC[C@]4(C)[C@H]3[C@H](O)C[C@]12C)C(C)C [AGOSTEROL A3] | inactive |  | 10 (≈ 16.6 µM)
3 | CC(=O)O[C@@H]1[C@@H]2[C@@H](OC(C)=O)C=C3[C@@H]4CC[C@H]([C@H](C)[C@H](O)CCC(C)C)[C@@]4(C)CC[C@]3(O)[C@@]2(C)CC[C@@H]1OC(C)=O [AGOSTEROL E] | inactive |  | 25 (≈ 43.3 µM)
4 | CC(=O)O[C@@H]1[C@@H]2[C@@H](OC(C)=O)C=C3[C@H]([C@H](O)C[C@]4(C)[C@@H]([C@H](C)[C@H](O)CCC(C)C)CC[C@@H]34)[C@@]2(C)CC[C@@H]1O [AGOSTEROL F] |  | 35 (≈ 65.5 µM) | 16 (≈ 29.9 µM)
5 | CC(=O)O[C@@H]1[C@@H]2[C@@H](OC(C)=O)C=C3[C@H]([C@H](O)C[C@]4(C)[C@@H]([C@H](C)[C@H](O)CCC(C)C)CC[C@@H]34)[C@@]2(C)CC[C@@H]1OC(C)=O [AGOSTEROL A] |  | 50 (≈ 86.7 µM) | 25 (≈ 43.3 µM)
6 | CC(=O)O[C@@H]1[C@@H]2[C@@H](OC(C)=O)C=C3[C@H](CC[C@]4(C)[C@@H]([C@H](C)[C@H](O)CCC(C)C)CC[C@@H]34)[C@@]2(C)CC[C@@H]1O [AGOSTEROL C] |  | 10 (≈ 19.3 µM) | 22 (≈ 42.4 µM)

Continued, in another order:

Row | Activity (Rattus norvegicus) | IC50 [1] [µg/mL] | Structure (SMILES) | IC50 (HeLa) [µg/mL]
7 | inactive |  | C/C=C(\C[C@@H](O)[C@@H](C)[C@H]1CC[C@H]2C3=C[C@H](OC(C)=O)[C@H]4[C@@H](OC(C)=O)[C@@H](OC(C)=O)CC[C@]4(C)[C@@]3(O)CC[C@]12C)C(C)C [AGOSTEROL E3] | 14 (≈ 23.2 µM)
8 |  | 23 (≈ 43 µM) | CC(=O)O[C@@H]1[C@@H]2[C@@H](OC(C)=O)C=C3[C@H](CC[C@]4(C)[C@@H]([C@@](C)(O)[C@H](O)CCC(C)C)CC[C@@H]34)[C@@]2(C)CC[C@@H]1O [AGOSTEROL C2] | > 25
9 |  | 20 (≈ 36.6 µM) | C=C(CC(O)C(C)(O)[C@H]1CC[C@H]2C3=C[C@H](OC(C)=O)[C@H]4[C@@H](OC(C)=O)[C@@H](O)CC[C@]4(C)[C@H]3CC[C@]12C)C(C)C (stereo not given in full) [AGOSTEROL C7] | > 25
10 |  | 90 (≈ 156 µM) | CC(=O)O[C@@H]1[C@@H]2[C@@H](OC(C)=O)C=C3[C@H](CC[C@]4(C)[C@@H]([C@@](C)(O)[C@H](O)CCC(C)C)CC[C@@H]34)[C@@]2(C)CC[C@@H]1OC(C)=O [AGOSTEROL D2] | 23 (≈ 39.9 µM)
